Series [1] has as its system Mus musculus. Description: Neurotoxicity in mouse at 100 mg/kg, ip after 0.5 hrs by rotarod test. In kind it is toxicity, organism-based. Conditions: in vivo. In a few lines: (§1)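 Mice were dosed ip with compound suspended in 0.5% methylcellulose. Rotarod: a 1 in. knurled rod turning at 6 rpm. Neurotoxicity was scored as failure to stay on the rod for at least 1 min in each of three trials. Results are given as the number of animals affected out of the number tested.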
In general terms: The rotarod test checks motor coordination on a turning rod.

Series [2] concerns Mus musculus. Description: Neurotoxicity in mouse at 30 mg/kg, ip after 4 hrs by rotarod test. In kind it is toxicity, organism-based. The following applies: in vivo. In a few lines:
as §1

The test system of series [3] is Mus musculus. Description: Neurotoxicity in mouse at 50 mg/kg, ip after 4 hrs by rotarod test. In kind it is toxicity, organism-based. Conditions: in vivo. The procedure, abridged: as §1
Series [4] concerns Mus musculus. Description: Neurotoxicity in mouse at 300 mg/kg, ip after 0.5 hrs by rotarod test. In kind it is toxicity, organism-based. Conditions: in vivo. The procedure, abridged:
as §1

Series [5] deals with Mus musculus. Description: Neurotoxicity in mouse at 30 mg/kg, ip after 0.5 hrs by rotarod test. Conditions: in vivo. In kind it is toxicity, organism-based. In a few lines: as §1
The test system of series [6] is Mus musculus. Description: Neurotoxicity in mouse at 50 mg/kg, ip after 2 hrs by rotarod test. In kind it is toxicity, organism-based. The following applies: in vivo. The procedure, abridged: as §1
For series [7], the system named is Mus musculus. Description: Neurotoxicity in mouse at 50 mg/kg, ip after 1 hr by rotarod test. In kind it is toxicity, organism-based. The following applies: in vivo. The procedure, abridged: as §1
Series [8] deals with Mus musculus. Description: Anticonvulsant activity in mouse assessed as protection against maximal electric shock-induced seizures at 30 mg/kg, ip measured after 4 hrs. In kind it is functional, organism-based. In a few lines: (§2)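 Mice dosed ip with suspension in 0.5% methylcellulose; maximal electroshock applied at the listed time after dosing. Protection = abolition of hindlimb tonic extension component of seizure; reported as animals protected/animals tested.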

Series [9] deals with Mus musculus. Description: Anticonvulsant activity in mouse assessed as protection against subcutaneous pentylenetetrazol-induced seizures at 300 mg/kg, ip measured after 0.5 hrs. In kind it is functional, organism-based. The procedure, abridged:
(§3)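 Mice dosed ip as 0.5% methylcellulose suspension; pentylenetetrazole 85 mg/kg in 0.9% NaCl injected subcutaneously into posterior midline, animals watched at least 30 min. Protection = no threshold seizure (single clonic spasm episode lasting ≥5 s); scored protected/tested.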

Series [10] deals with Mus musculus. Description: Anticonvulsant activity in mouse assessed as protection against maximal electric shock-induced seizures at 100 mg/kg, ip measured after 0.5 hrs. In kind it is functional, organism-based. In a few lines: as §2
Series [11] deals with Mus musculus. Description: Anticonvulsant activity in mouse assessed as protection against maximal electric shock-induced seizures at 300 mg/kg, ip measured after 4 hrs. In kind it is functional, organism-based. In a few lines:
as §2

The test system of series [12] is Mus musculus. Description: Anticonvulsant activity in mouse assessed as protection against subcutaneous pentylenetetrazol-induced seizures at 300 mg/kg, ip measured after 4 hrs. In kind it is functional, organism-based. In a few lines: as §3
In series [13] the test system is Mus musculus. Description: Anticonvulsant activity in mouse assessed as protection against subcutaneous pentylenetetrazol-induced seizures at 100 mg/kg, ip measured after 0.5 hrs. In kind it is functional, organism-based. The procedure, abridged: as §3
Series [14] has as its system Mus musculus. Description: Anticonvulsant activity in mouse assessed as protection against maximal electric shock-induced seizures at 100 mg/kg, ip measured after 4 hrs. In kind it is functional, organism-based. The procedure, abridged: as §2
Series [15] concerns Mus musculus. Description: Anticonvulsant activity in mouse assessed as protection against maximal electric shock-induced seizures at 300 mg/kg, ip measured after 0.5 hrs. In kind it is functional, organism-based. In a few lines: as §2
In series [16] the test system is Mus musculus. Description: Anticonvulsant activity in mouse assessed as protection against subcutaneous pentylenetetrazol-induced seizures at 30 mg/kg, ip measured after 0.5 hrs. In kind it is functional, organism-based. In a few lines:
as §3

The test system of series [17] is Mus musculus. Description: Anticonvulsant activity in mouse assessed as protection against maximal electric shock-induced seizures at 30 mg/kg, ip measured after 0.5 hrs. In kind it is functional, organism-based. In a few lines:
as §2

Series [18] relates to Mus musculus. Description: Anticonvulsant activity in mouse assessed as protection against subcutaneous pentylenetetrazol-induced seizures at 100 mg/kg, ip measured after 4 hrs. In kind it is functional, organism-based. The procedure, abridged:
as §3

For series [19], the system named is Mus musculus. Description: Neurotoxicity in mouse at 30 mg/kg, ip after […] by rotarod test. In kind it is toxicity, organism-based. Conditions: in vivo.
In series [20] the test system is Mus musculus. Description: Neurotoxicity in mouse at 100 mg/kg, ip after 1 hr by rotarod test. In kind it is toxicity, organism-based. Conditions: in vivo. The procedure, abridged: as §1
In series [21] the test system is Mus musculus. Description: Anticonvulsant activity in mouse assessed as protection against maximal electric shock-induced seizures at 100 mg/kg, ip measured after […]. In kind it is functional, organism-based.
Series [22] relates to Mus musculus. Description: Neurotoxicity in mouse at 300 mg/kg, ip after 4 hrs by rotarod test. The following applies: in vivo. In kind it is toxicity, organism-based. The procedure, abridged:
as §1

Series [23] concerns Mus musculus. Description: Anticonvulsant activity in mouse assessed as protection against maximal electric shock-induced seizures at 100 mg/kg, ip measured after 1 hr. In kind it is functional, organism-based. The procedure, abridged:
as §2

In series [24] the test system is Mus musculus. Description: Anticonvulsant activity in mouse assessed as protection against subcutaneous pentylenetetrazol-induced seizures at 30 mg/kg, ip measured after 4 hrs. In kind it is functional, organism-based. The procedure, abridged: as §3
The test system of series [25] is Rattus norvegicus. Description: Anticonvulsant activity in rat assessed as protection against maximal electric shock-induced seizures at 30 mg/kg, po measured after […]. In kind it is functional, organism-based.
Series [26] relates to Rattus norvegicus. Description: Neurotoxicity in rat at 30 mg/kg, po after 0.5 hrs by rotarod test. In kind it is toxicity, organism-based. The following applies: in vivo.
Series [27] has as its system Rattus norvegicus. Description: Anticonvulsant activity in rat assessed as protection against maximal electric shock-induced seizures at 30 mg/kg, po measured after 1 hr. In kind it is functional, organism-based. In a few lines: (§4)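 Rats dosed ip or orally as 0.5% methylcellulose suspension; maximal electroshock at listed time. Protection = abolition of hindlimb tonic extension; 4 rats per group, scored protected/tested.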

Series [28] deals with Rattus norvegicus. Description: Neurotoxicity in rat at 30 mg/kg, ip after 0.5 hrs by rotarod test. In kind it is toxicity, organism-based. The following applies: in vivo.
The test system of series [29] is Mus musculus. Description: Anticonvulsant activity in mouse assessed as protection against 6 Hz psychomotor seizure at 100 mg/kg, ip after 2 hrs. In kind it is functional, organism-based. In a few lines: (§5)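 Suspension in 0.5% methylcellulose given ip to mice; corneal stimulation with 0.2 ms monopolar rectangular pulses at 6 Hz for 3 s from a constant current device, mice restrained then released to observation cage. Protected if normal exploratory behaviour resumed within 10 s of stimulation. Scored as protected/tested, 4 mice per group.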

Series [30] deals with Rattus norvegicus. Description: Neurotoxicity in rat at 30 mg/kg, po after 1 hr by rotarod test. In kind it is toxicity, organism-based. Conditions: in vivo.
The subject of series [31] is Rattus norvegicus. Description: Neurotoxicity in rat at 30 mg/kg, ip after 2 hrs by rotarod test. In kind it is toxicity, organism-based. The following applies: in vivo.
In series [32] the test system is Rattus norvegicus. Description: Anticonvulsant activity in rat assessed as protection against maximal electric shock-induced seizures at 30 mg/kg, ip measured after 2 hrs. In kind it is functional, organism-based. The procedure, abridged: as §4
Series [33] concerns Rattus norvegicus. Description: Anticonvulsant activity in rat assessed as protection against maximal electric shock-induced seizures at 30 mg/kg, po measured after 2 hrs. In kind it is functional, organism-based. In a few lines:
as §4

Series [34] concerns Rattus norvegicus. Description: Neurotoxicity in rat at 30 mg/kg, po after 2 hrs by rotarod test. In kind it is toxicity, organism-based. The following applies: in vivo.
Series [35] concerns Rattus norvegicus. Description: Neurotoxicity in rat at 30 mg/kg, po after 4 hrs by rotarod test. In kind it is toxicity, organism-based. Conditions: in vivo.
The test system of series [36] is Rattus norvegicus. Description: Neurotoxicity in rat at 30 mg/kg, ip after 4 hrs by rotarod test. In kind it is toxicity, organism-based. Conditions: in vivo.
Series [37] has as its system Mus musculus. Description: Anticonvulsant activity in mouse assessed as protection against 6 Hz psychomotor seizure at 100 mg/kg, ip after 4 hrs. In kind it is functional, organism-based. The procedure, abridged:
as §5

For series [38], the system named is Rattus norvegicus. Description: Anticonvulsant activity in rat assessed as protection against maximal electric shock-induced seizures at 30 mg/kg, po measured after 4 hrs. In kind it is functional, organism-based. In a few lines:
as §4

Series [39] concerns Rattus norvegicus. Description: Anticonvulsant activity in rat assessed as protection against maximal electric shock-induced seizures at 30 mg/kg, po measured after 0.5 hrs. In kind it is functional, organism-based. The procedure, abridged:
as §4

For series [40], the system named is Rattus norvegicus. Description: Neurotoxicity in rat at 30 mg/kg, po after […] by rotarod test. The following applies: in vivo. In kind it is toxicity, organism-based.
In series [41] the test system is Rattus norvegicus. Description: Neurotoxicity in rat at 30 mg/kg, ip after 1 hr by rotarod test. In kind it is toxicity, organism-based. The following applies: in vivo.
Series [42] concerns Mus musculus. Description: Neurotoxicity in mouse at 100 mg/kg, ip after 2 hrs by rotarod test. In kind it is toxicity, organism-based. Conditions: in vivo. The procedure, abridged: as §1
The test system of series [43] is Rattus norvegicus. Description: Anticonvulsant activity in rat assessed as protection against maximal electric shock-induced seizures at 30 mg/kg, ip measured after 4 hrs. In kind it is functional, organism-based. In a few lines:
as §4

Series [44] deals with Rattus norvegicus. Description: Neurotoxicity in rat at 30 mg/kg, ip after […] by rotarod test. In kind it is toxicity, organism-based. Conditions: in vivo.
Series [45] deals with Mus musculus. Description: Neurotoxicity in mouse at 100 mg/kg, ip after 4 hrs by rotarod test. In kind it is toxicity, organism-based. The following applies: in vivo. The procedure, abridged: as §1

The source made the active and inactive calls.

This passage reports Activity results from ChEMBL document CHEMBL3774372, “Design, physico-chemical properties and biological evaluation of some new N-[(phenoxy)alkyl]- and N-{2-[2-(phenoxy)ethoxy]ethyl}aminoalkanols as anticonvulsant agents” (Bioorg Med Chem, 2016).

Consider `Cc1cccc(C)c1OCCOCCN[C@H](C)CO`, for which the Activity entry was “Toxic” with Mus musculus [1]; “Non-toxic” in the series with Mus musculus [2]; “Non-toxic” in the series with Mus musculus [3]; “Toxic” with Mus musculus [4]; “Non-toxic” with Mus musculus [5]; “Non-toxic” with Mus musculus [6]. Besides, the Activity entry in the series with Mus musculus [7] is reported as “Non-toxic”.

For the compound `Cc1cccc(OCCCNCC(O)c2ccccc2)c1C` (stereo not given), the result with Mus musculus [8], with Mus musculus [9], with Mus musculus [10], in the series on Mus musculus [11], with Mus musculus [12] and in the series with Mus musculus [13] was inactive. The outcome in the series on Mus musculus [14], in the series with Mus musculus [16], in the series on Mus musculus [17], in the series on Mus musculus [18], in the series with Mus musculus [21] and in the series with Mus musculus [23] was inactive. Moreover, the outcome in the series on Mus musculus [24] was inactive. In addition, the Activity entry in the series with Mus musculus [4], with Mus musculus [19], in the series with Mus musculus [20] and in the series with Mus musculus [22] was “Toxic” throughout. In the series on Mus musculus [15], the result was Active.

With `Cc1cccc(OCCCN2CCC(O)CC2)c1C`, the result in the series on Rattus norvegicus [25], in the series with Rattus norvegicus [27], in the series with Mus musculus [29], with Rattus norvegicus [32], in the series with Rattus norvegicus [33] and in the series with Mus musculus [14] was inactive. The result with Mus musculus [37], in the series with Rattus norvegicus [38], with Rattus norvegicus [39] and in the series with Rattus norvegicus [43] was inactive. In addition, the Activity result with Rattus norvegicus [26], with Rattus norvegicus [28], in the series on Rattus norvegicus [30], with Rattus norvegicus [31], with Rattus norvegicus [34] and in the series with Rattus norvegicus [35] was “Non-toxic” throughout. Besides, the Activity entry in the series on Rattus norvegicus [36], in the series on Rattus norvegicus [40], in the series on Rattus norvegicus [41], with Mus musculus [42], in the series with Mus musculus [20] and in the series on Rattus norvegicus [44] was “Non-toxic” in each case. Moreover, in the series with Mus musculus [45], the Activity result was “Non-toxic”. Further, the result with Mus musculus [10] and in the series on Mus musculus [21] was Active.
